Assays:
[1] = target: Sodium channel protein type 1 subunit alpha (Homo sapiens) (UniProt P35498); assay: Activation of human Nav1.1 expressed in T-Rex-CHO cells assessed as change in decay time constant of channel currents at 3 uM at holding potential of -120 mV by automated patch-clamp electrophysiology assay relative to control; type: cell-based
Summary of the method: (§1)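 Human Nav1.1 stably expressed in CHO cells; inactivation current decay time constant (tau) measured on IonWorks automated patch platform; tau given as % of control; mean of N=5 unless noted, standard deviation reported.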

[2] = target: Sodium channel protein type 1 subunit alpha (Homo sapiens) (UniProt P35498); assay: Activation of human Nav1.1 expressed in T-Rex-CHO cells assessed as change in decay time constant of channel currents at 10 uM at holding potential of -120 mV by automated patch-clamp electrophysiology assay relative to control; type: cell-based; summary of the method: as §1
[3] = target: Sodium channel protein type 1 subunit alpha (Homo sapiens) (UniProt P35498); assay: Activation of human Nav1.1 expressed in T-Rex-CHO cells assessed as change in decay time constant of channel currents at 1 uM at holding potential of -120 mV by automated patch-clamp electrophysiology assay relative to control; type: cell-based; summary of the method: as §1
[4] = 1-octanol/water partition co-efficient, log D of the compound at pH 7.4 by chromatographic analysis; type: physicochemical
[5] = target: Sodium channel protein type 1 subunit alpha (Homo sapiens) (UniProt P35498); assay: Activation of human Nav1.1 expressed in T-Rex-CHO cells assessed as change in decay time constant of channel currents at 1 uM by Q-patch assay relative to control; type: cell-based
Summary of the method: (§2)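 Human Nav1.1 in CHO cells, Q-patch automated patch clamp; current decay time constant (tau) and top current ratio expressed as % of control; mean of N=4 unless noted, standard deviation reported.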

[6] = target: Sodium channel protein type 1 subunit alpha (Homo sapiens) (UniProt P35498); assay: Activation of human Nav1.1 expressed in T-Rex-CHO cells assessed as change in top peak current at 10 uM by Q-patch assay relative to control; type: cell-based; summary of the method: as §2
[7] = target: Sodium channel protein type 1 subunit alpha (Homo sapiens) (UniProt P35498); assay: Activation of human Nav1.1 expressed in T-Rex-CHO cells assessed as change in decay time constant of channel currents at 30 uM at holding potential of -120 mV by automated patch-clamp electrophysiology assay relative to control; type: cell-based; summary of the method: as §1
[8] = target: Sodium channel protein type 1 subunit alpha (Homo sapiens) (UniProt P35498); assay: Activation of human Nav1.1 expressed in T-Rex-CHO cells assessed as change in top peak current at 1 uM by Q-patch assay relative to control; type: cell-based; summary of the method: as §2
[9] = target: Sodium channel protein type 1 subunit alpha (Homo sapiens) (UniProt P35498); assay: Activation of human Nav1.1 expressed in T-Rex-CHO cells assessed as change in decay time constant of channel currents at 10 uM by Q-patch assay relative to control; type: cell-based; summary of the method: as §2
[10] = Aqueous solubility of compound at pH 6.8 by UV absorbance method; type: physicochemical; details: buffer
Summary of the method: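 Solubility determined at pH 6.8.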

[11] = target: Sodium channel protein type 1 subunit alpha (Homo sapiens) (UniProt P35498); assay: Activation of human Nav1.1 expressed in T-Rex-CHO cells assessed as change in decay time constant of channel currents at 3 uM by Q-patch assay relative to control; type: cell-based; summary of the method: as §2
[12] = target: Sodium channel protein type 1 subunit alpha (Homo sapiens) (UniProt P35498); assay: Activation of human Nav1.1 expressed in T-Rex-CHO cells assessed as change in top peak current at 3 uM by Q-patch assay relative to control; type: cell-based; summary of the method: as §2
[13] = target: Sodium channel protein type 1 subunit alpha (Homo sapiens) (UniProt P35498); assay: Activation of human Nav1.1 expressed in T-Rex-CHO cells assessed as change in decay time constant of channel currents at 0.1 uM by Q-patch assay relative to control; type: cell-based; summary of the method: as §2
[14] = target: Sodium channel protein type 1 subunit alpha (Homo sapiens) (UniProt P35498); assay: Activation of human Nav1.1 expressed in T-Rex-CHO cells assessed as change in decay time constant of channel currents at 0.3 uM by Q-patch assay relative to control; type: cell-based; summary of the method: as §2
[15] = target: Sodium channel protein type 1 subunit alpha (Homo sapiens) (UniProt P35498); assay: Activation of human Nav1.1 expressed in T-Rex-CHO cells assessed as change in decay time constant of channel currents at 0.3 uM at holding potential of -120 mV by automated patch-clamp electrophysiology assay relative to control; type: cell-based; summary of the method: as §1
[16] = target: Sodium channel protein type 1 subunit alpha (Homo sapiens) (UniProt P35498); assay: Activation of human Nav1.1 expressed in T-Rex-CHO cells assessed as change in decay time constant of channel currents at 0.03 uM by Q-patch assay relative to control; type: cell-based; summary of the method: as §2

Row | Activity [1] | Activity [2] | Activity [3] | further results | SMILES
1 | 313% | 699% |  |  | CC(C)c1ccc(NC(=O)c2c(-c3ccc(Cl)cc3)cncc2N2CCOCC2)cn1
2 | 271% |  | 111% |  | CC(C)c1ccc(NC(=O)c2c(-c3cccc(F)c3)ncnc2N2CC[C@H](F)C2)cn1
3 | 140% | 257% |  |  | CC(C)c1ccc(NC(=O)c2c(-c3ccc(Cl)cc3)ncnc2N2CCCC2)cn1
4 | 145% | 162% |  |  | CC(C)c1ccc(NC(=O)c2c(-c3ccc(Cl)cc3)ncnc2N2CC[C@@H](F)C2)cn1
5 | 197% |  | 93% |  | CC(C)c1ccc(NC(=O)c2c(-c3ccc(F)cc3)ncnc2N2CC[C@H](F)C2)cn1
6 | 258% | 370% |  | chromatographic logD [4]: 2.97; Activity [5]: 198%; Activity [6]: 131%; Activity [7]: 555%; Activity [8]: 113%; Activity [9]: 774%; solubility [10]: > 100 µg/mL; Activity [11]: 731%; Activity [12]: 115% | CC(C)c1ccc(NC(=O)c2c(-c3ccc(Cl)cc3)ncnc2N2CCOCC2)cn1
7 | 111% | 90% |  |  | CC(C)c1ccc(NC(=O)c2c(-c3ccc(Cl)cc3)ncnc2N2CCC2)cn1
8 | 714% |  | 260% | Activity [13]: 193%; Activity [5]: 1900%; Activity [14]: 853%; Activity [15]: 135%; Activity [16]: 124% | CC(C)c1ccc(NC(=O)c2c(-c3cc(F)ccc3F)ncnc2N2CC[C@H](F)C2)cn1
9 | 184% | 131% |  |  | CC(C)c1ccc(NC(=O)c2c(-c3ccc(Cl)cc3)ncnc2N2CCC(F)(F)C2)cn1
10 | 298% |  | 114% |  | CC(C)c1ccc(NC(=O)c2c(-c3cc(F)cc(F)c3F)ncnc2N2CC[C@H](F)C2)cn1
11 | 374% | 767% |  |  | CC(C)c1ccc(NC(=O)c2c(-c3ccc(Cl)cc3)ccnc2N2CCOCC2)cn1
12 | 97% | 107% |  |  | CC(C)c1ccc(NC(=O)c2c(N3CCOCC3)ccnc2-c2ccc(Cl)cc2)cn1

Reference: ChEMBL document CHEMBL4422659, “Discovery of novel 4-phenyl-2-(pyrrolidinyl)nicotinamide derivatives as potent Nav1.1 activators” (Bioorg Med Chem Lett, 2019)
